# Screens (PubChem BioAssay)
# In the library only some 3% were active in any assay of this set; here they are far more common.
# HTR1A agonist: agonists of human 5-HT1a serotonin receptor; 65,000 compounds, 0.56% hits; P08908; AID 567; CHO 5-HT1a Ga15 NFAT-bla reporter, FRET ratio; 0% basal, 100% maximal reference agonist; activation, % at 10 µM;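 active means activation above the screen-wide mean activation plus 3 SD, cut at about 19% in these data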
# S1P1 ag-PAM: S1P1 (human) agonism or agonism potentiation. activation, % at 9.5 µM. 56,000 compounds, 0.57% hits. S1P1 CRE-bla cells, forskolin, beta-lactamase FRET, potentiator mode; S1P1 agonist co-added at EC20, 2 nM; 100% = saturating reference agonist, 0% = basal;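 active means activation above a cutoff set at the mean activation of all tested compounds plus 3 SD, cut at about 54% in these data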;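 further: forskolin at 4 µM as EC80 and the EC20 agonist is SEW2871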
# 5HT1a antag: blocks the human serotonin 5-HT1a receptor; AID 612; inhibition, % at 10 µM; CHO 5-HT1a Ga15 NFAT-bla reporter, antagonist mode; 62,000 compounds, 0.68% hits;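 active means inhibition above the mean of all tested compounds plus 3 SD, cut at about 43% in these data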;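 further: receptor stimulated by 5-CT agonist at 100 nM near EC80; beta-lactamase reporter measured by ratiometric fluorescence of a cleavable substrate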
# 5HT1E antag: antagonists of human 5-HT1E serotonin receptor. CHO 5-HT1E Ga15 NFAT-bla reporter, FRET, antagonist. inhibition, % at 6 µM. 65,000 compounds, 0.99% hits. P28566. AID 571;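 active means inhibition above a set limit, the mean inhibition across every tested compound plus 3 SD, cut at about 29% in these data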;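 further: signal is the 460 over 535 nm emission ratio of beta-lactamase substrate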
# S1P3 agonist: activates the human S1P3 receptor; Q99500; 60,000 compounds, 0.1% hits; S1P3 NFAT-BLA reporter cells, agonism, FRET ratio; relative to 1 µM S1P, basal subtracted; AID 373; activation, % at 4.5 µM;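 active means activation above the screen-wide mean plus 3 SD, cut at about 4.5% in these data, passing the limit was not always enough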
# Target sequence (Q99500 whole entry, looked up): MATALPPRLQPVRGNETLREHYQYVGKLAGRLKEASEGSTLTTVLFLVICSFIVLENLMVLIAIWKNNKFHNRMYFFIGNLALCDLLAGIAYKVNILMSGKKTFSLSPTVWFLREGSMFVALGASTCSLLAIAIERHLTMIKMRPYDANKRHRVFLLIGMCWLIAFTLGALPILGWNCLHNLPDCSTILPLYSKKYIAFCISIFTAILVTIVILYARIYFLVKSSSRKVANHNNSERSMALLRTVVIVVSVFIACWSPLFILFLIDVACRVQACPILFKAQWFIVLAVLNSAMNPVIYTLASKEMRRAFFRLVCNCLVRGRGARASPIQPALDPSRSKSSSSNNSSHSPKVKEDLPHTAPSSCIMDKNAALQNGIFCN
#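 Measure – % activation relative to 1 µM S1P (100%), per plate · System – stable CHO line with human S1P3, Gα16, NFAT-BLA reporter · Timing – cells plated overnight, compound 4 h 37 °C, substrate 2 h RT · Technique – fluorescent BLA substrate, ex 405 nm, em 460/535 nm ratio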
# HTR1E agonist: 5-HT1E (human) receptor agonism. AID 574. CHO 5-HT1E Ga15 NFAT-bla reporter, FRET; 0% DMSO wells, 100% control agonist wells. 65,000 compounds, 0.69% hits. activation, % at 6 µM. P28566;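 active means activation above a set limit, the screen-wide mean activation plus 3 SD, cut at about 8.5% in these data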
# A number is an active result; 0 = inactive; - = not tested or not shown.
SMILES,HTR1A agonist,S1P1 ag-PAM,5HT1a antag,5HT1E antag,S1P3 agonist,HTR1E agonist
CSc1ccccc1NC(=O)c1c(C)noc1C,0,0,0,0,0,0
CC(C)C(=O)Nc1nnc(SCC(=O)NCc2cccs2)s1,0,0,0,0,0,0
O=C(O)C1CCCCC1C(=O)NCCc1ccncc1 (configuration not stated),0,0,0,0,0,0
CC(C)(C)n1nnnc1C(c1cccc(C#N)c1)N1CCN2CCCC2C1 (configuration not stated),0,0,0,0,0,0
O=C(COc1ncnc2sccc12)N1CCN(S(=O)(=O)c2ccc(Cl)cc2)CC1,0,0,0,0,0,0
C=CCOc1nc(N(C)C)nc(N(C)C)n1,0,0,0,0,0,0
Cn1cccc1Cc1nnc(SCC(=O)NCC2CCCO2)n1-c1ccc(F)cc1 (configuration not stated),0,0,0,0,0,0
CCOc1ccc(CC2CC(=O)NC2=O)cc1 (configuration not stated),0,0,-,0,0,0
COc1cc(C2Nc3cccc4cccc(c34)N2)cc(OC)c1OC(C)=O,0,0,-,0,0,0
C=CCNc1nc(-c2ccccc2)nc(-n2ccnc2)n1,0,0,0,0,0,0
O=C(Nc1ccc(S(=O)(=O)C(F)F)cc1)c1cccc(S(=O)(=O)N2CCOCC2)c1,20.4,-,0,0,0,0
CCCCC(c1nnnn1CC1CCCO1)N1CCN(c2cccc(C)c2C)CC1 (configuration not stated),0,0,0,0,0,37.9
COc1ccc(N(CC(=O)NCc2ccco2)S(C)(=O)=O)cc1Cl,0,-,0,0,-,0
Nc1nonc1C(=O)NCCNCc1cc(Br)ccc1OCc1ccccc1F,0,77.9,51.9,0,0,0
COC(=O)c1ccc(NC(=O)CCN2CCN(c3ccccc3)CC2)cc1,0,0,43.8,0,0,0
CCN(CC)CCCN1C(=O)C(=O)/C(=C(/O)c2cnn(-c3ccccc3)c2C)C1c1ccncc1 (configuration not stated),0,-,0,0,0,0
CCN(Cc1ccccc1)C(c1cccs1)c1nnnn1C1CCCCC1 (configuration not stated),0,0,43.9,0,0,0
Cn1c(=O)c2c(nc(N3CCCCCC3)n2CC(=O)c2ccccc2)n(C)c1=O,0,0,0,0,0,0
CC(C)CSc1nc(N2CCOCC2)c2c(c1C#N)CC(C)(C)SC2,0,0,-,29.0,0,0
CC(C)Oc1cccc(C(=O)Nc2ccccc2N2CCOCC2)c1,0,0,0,31.8,0,0
CC(=O)Oc1ccc2cc(-c3nc4ccccc4n3C)c(=O)oc2c1,89,0,0,33,5.7,21
Nc1ccc2c(C(F)(F)F)cc(=O)oc2c1,0,0,0,42.1,0,0
COC(=O)c1cc(Br)c(=O)n(CCN2CCCCC2)c1,0,0,0,0,0,0
CN(C)CCNC(=O)c1c(O)c2c([nH]c1=O)CCCC2,0,0,0,0,0,11.3
Cc1cccc(N2CCN(C(=O)c3ccc(Cl)c(S(=O)(=O)NCc4ccco4)c3)CC2)c1C,0,0,0,0,0,15.5
SMILES,HTR1A agonist,S1P1 ag-PAM,5HT1a antag,5HT1E antag,S1P3 agonist,HTR1E agonist
CCCc1cc(C(=O)Nc2sc(C)c(CC)c2C#N)no1,0,73.6,0,0,0,0
O=C(c1cn(CC(=O)N2CCCC2)c2ccccc12)C1CCCCC1,0,0,0,0,0,0
C/C(Cl)=C\Cn1c(N2CCCCCC2)nc2c1c(=O)n(C)c(=O)n2C,0,0,0,35,0,0
CCc1cc2c(=O)c(-c3nc4ccccc4n3C)c(COCC(=O)O)oc2cc1O,0,0,0,0,0,0
CCOC(=O)CC(=O)CSc1ccc2nnc(-c3cccc(F)c3)n2n1,0,0,0,0,0,0
COc1ccccc1NC(=O)NCCCN1CCN(c2cccc(Cl)c2)CC1,0,0,0,0,0,0
O=C(CCc1nc(-c2ccccc2F)no1)Nc1ccc(Oc2ccccc2)cc1,0,128,0,0,0,0
COc1ccccc1C(=O)NC(C)C(c1cccs1)N1CCN(C)CC1 (configuration not stated),0,0,0,0,0,0
c1ccc(-c2nc(NC3CC3)nc(-n3ccnc3)n2)cc1,0,0,0,29.3,0,0
OC(CCN1CCOCC1)(c1ccc(Cl)cc1)C1CCCCC1 (configuration not stated),0,0,0,0,0,0
CCN(CC)c1nc(N2CCOCC2)c(C#N)c2c1CN(C)CC2,0,0,-,0,0,51.5
CCc1c(C)sc(NC(=O)c2cc(C)on2)c1C#N,0,0,0,0,0,0
CS(=O)c1nc(-c2ccc(Br)cc2)cc(-c2ccccc2)c1C#N (configuration not stated),0,0,80.7,42.8,0,0
CCC(=O)N1CCc2cc(S(=O)(=O)CCC(=O)NCc3ccc4c(c3)OCO4)ccc21,0,0,0,0,0,0
N#C/C(=C/c1ccc(N2CCCCCC2)o1)c1ccc(F)cc1,0,0,87,90,0,0
O=C(Cn1cnc2sc(-c3ccccc3)cc2c1=O)NCc1ccco1,0,0,0,0,0,0
CCOC(=O)c1c(COc2ccccc2)oc2ccc(O)cc12,0,0,0,0,0,0
C=CCOC(=O)N1CCN(c2cccc(C(F)(F)F)c2)CC1,0,0,0,0,0,0
O=C(NCc1ccco1)c1cccc2ccccc12,0,0,0,0,0,0
COCCNC(=O)C1CC(=O)N(CCc2ccccc2)C1 (configuration not stated),0,0,0,0,0,0
O=C(NC(=O)N1CCN(c2cccc(Cl)c2)CC1)c1ccccc1,0,0,0,0,0,14.3
CCSc1nc(N2CCOCC2)c2c(c1C#N)CCCC2,0,0,0,0,4.7,0
O=C(CCN1CCN(c2ccccc2)CC1)Nc1ccc2c(c1)OCO2,0,-,82.8,0,0,0
O=C1NCCN1Cc1cccc(Cl)c1,28.3,0,0,0,0,0
Cc1ccc2[nH]c3c(NCc4ccco4)ncnc3c2c1,0,65,0,0,0,0
N#CCCN1CCN(C(=S)c2ccc(-c3cc(Cl)ccc3Cl)o2)CC1,0,0,0,31,0,0
COc1cc2c(cc1OC)-c1cc(NC3CC3)nc(=O)n1CC2,0,0,0,0,0,0
CCC(=O)Nc1ccc(NC(=O)c2cc3ccccc3o2)cc1,0,0,0,0,0,0
CC(=O)c1cc2c(cc1NC(=O)c1cc(C)nn1-c1ccccc1)OCO2,24.4,0,0,0,0,0
